Screening data (PubChem BioAssay)
TPT1 inh = Candida albicans TPT1 enzyme inhibitors, primary screen, biochemical, fluorescence polarization. recombinant caTPT1, FP RNA substrate dephosphorylation. inhibition, % at 5 µM. 0.81% of 300,000 active;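 active = inhibition above the mean of all tested compounds plus 3 SD, set per screening campaign, cut at about 24% in these data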;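 also: plate controls were DMSO alone for no effect and ferristatin control at 100 nM for full effect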
Neddyl block = inhibitors of cullin neddylation, primary screen, biochemical, TR-FRET, uHTS, NAE and Ubc12. NEDD8-conjugating enzyme Ubc12 (Homo sapiens) + NEDD8-activating enzyme E1 regulatory …. inhibition, % at 25 µM. 0.58% of 360,000 active; in the data active = inhibition above about 36%
HNF4A DNA FP = change in binding of human HNF4A to DNA, primary screen, biochemical, fluorescence polarization, FITC-DNA; Hepatocyte nuclear factor 4-alpha (Homo sapiens), P41235; 1 h; activity change, % at 10 µM; 0.3% of 360,000 active; AID 1224865, 2016; in the data active = activity change above about 30%, passing the limit was not always enough
CSN inh = inhibitors of CSN-mediated cullin deneddylation, primary screen, biochemical, fluorescence polarization, uHTS. inhibition, % at 12.5 µM. 0.38% of 360,000 active. Purified CSN, SCF-Nedd8-OG deneddylation. COP9 signalosome complex subunit 5 (Homo sapiens), Q92905;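 active = pattern-corrected inhibition above about 35%, with an unprinted fluorescence ratio check between 0.5 and 1.5, limit read from the data, passing the limit was not always enough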;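 also: 0% = enzyme with substrate and 100% = substrate without enzyme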
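Assay system: purified human Csn5 enzyme expressed in HEK293T cells; measure: % inhibition; also added: SCFSkp2-Nedd8OG substrate at 10 nM final; technique: fluorescence polarization; times: reaction 90 min, room temperature; medium: Tris buffer pH 7.5, NaCl, DTT, Tween-20, trehalose, ovalbumin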
Rin1 Abl inh = inhibitors of Rin1-Abl protein binding, primary screen, biochemical, TR-FRET | Tyrosine-protein kinase ABL1 (Homo sapiens) + Ras and Rab interactor 1 (Homo sapiens), … | inhibition, % at 7.35 µM | 0.4% of 360,000 active | AID 588664, 2011; in the data active = inhibition above about 5%, passing the limit was not always enough
Rpn11 inh = Rpn11 (PSMD14) deubiquitinase inhibitors, primary screen, biochemical, fluorescence polarization, uHTS; human 26S proteasome, Ub4-pepOG fluorescence polarization; 20S core pre-blocked with epoxomicin; inhibition, % at 20 µM; 0.59% of 360,000 active;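 active = inhibition at 20 µM, scaled to each plate's controls, above about 33%, limit read from the data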
Rpn11 inh conf = Rpn11 (PSMD14) deubiquitinase inhibitors, confirmation, biochemical, fluorescence polarization, single concentration; purified human 26S proteasome, Ub4-pepOG fluorescence polarization; proteasome pretreated with epoxomicin; shares compounds with Rpn11 inh; 29% of 1,900 active; inhibition, % at 20 µM; AID 602318, 2012
MMP-2 counter = MMP-2 enzyme inhibition, confirmation, counter-screen for RPN11 inhibitor project, biochemical, fluorescence, single concentration | recombinant MMP-2, FRET peptide cleavage fluorescence | shares compounds with Rpn11 inh | 4% of 1,900 active | inhibition, % at 20 µM;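 also: human MMP-2 activated beforehand with APMA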
Thrombin FP = bovine thrombin protease inhibition, confirmation, counter-screen for Rpn11 inhibitor project, biochemical, fluorescence polarization, single concentration. shares compounds with Rpn11 inh. bovine thrombin cleavage of Ub4-pepOG. inhibition, % at 20 µM. 13% of 1,900 active;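 active = mean inhibition at least 40% at 20 µM, or signal 3 deviations below plate average, so some actives read negative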;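 also: plate controls were thrombin with DMSO for no effect and buffer wells lacking thrombin for full effect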
Numbers without * were called inactive; i = inactive; . = no result shown; + = active, no number. Only some compounds are listed: those with a hit (about 2.4% of all), similar ones and a draw of the others. Rule as the data show it, unless noted: active = inhibition above about 40%; inactive = the rest.

SMILES	TPT1 inh	Neddyl block	HNF4A DNA FP	CSN inh	Rin1 Abl inh	Rpn11 inh	Rpn11 inh conf	MMP-2 counter	Thrombin FP
Cc1nc2c(OCc3ccc(C#N)cc3)cccn2c1N(C)C(=O)CCC1CCCC1	.	1	1	4	1	5	.	.	.
CCOc1ccccc1C1N=C(c2ccc(OC)cc2)CC(c2ccccc2O)N1 (stereo not drawn)	0	21	2	5	1	42*	-13	-46	-4
Cc1c(C(=O)NCCCN2CCOCC2)oc2c1C1(CCC2)SCCS1	-3	2	4	7	-2	0	.	.	.
CCCC(=O)Nc1cc(-c2nc3ncccc3o2)ccc1C	4	.	2	5	-5	-2	.	.	.
Cc1ccccc1C(=O)N1CCC(C(N)=O)CC1	-2	0	-2	-3	-2	35*	2	-31	5
O=C1c2ccccc2-c2onc3c(N4CCN(CCO)CC4)cc(N4CCN(C(=O)c5ccco5)CC4)c1c23	-11	-20	5	8	-13	49*	+	-92	+
COc1ccc(NC(=O)C2c3ccccc3OCC(=O)N2Cc2ccc3c(c2)OCO3)cc1 (stereo not drawn)	.	3	4	-2	.	.	.	.	.
COc1ccc(S(=O)(=O)NCc2ccco2)cc1N(C)S(=O)(=O)c1ccccc1	3	1	1	-5	4	6	.	.	.
CCCCN(CC)CCNC(=O)c1cc2c(=O)n(C)c3ccccc3c2n1C	-2	37	2	-1	-2	3	.	.	.
CC(C)(C)C(=O)Nc1nnc(SCC(=O)NCc2cccs2)s1	-5	0	-2	-5	2	-3	.	.	.
O=C(NC(=S)Nc1cccc(O)c1)C12CC3CC(CC(C3)C1)C2	.	-4	1	1	2	0	.	.	.
Cc1ccc(NS(=O)(=O)c2ccc(OCC(=O)N3CCOCC3)cc2)cc1	-3	-5	0	3	1	-1	.	.	.
COc1ccc(-c2ccc3[nH]c4c(c3c2)CCN2C[C@@H]([C@H](C)O)[C@@H](N(C)C(=O)Nc3cc(Cl)cc(Cl)c3)C[C@@H]42)cc1	.	15	17	7	-2	41*	26	5	3
COc1ccc(CNC(=O)C(C)OC(=O)c2cccn2C)cc1 (stereo not drawn)	1	4	14	6	0	+	-3	11	-13
O=C(Cn1nnc(-c2ccccc2)n1)N=Nc1c(O)[nH]c2ccccc12	0	-18	-4	8	3	64*	-5	15	-19
O=C(c1ccc(F)cc1)C1CCN(C(=O)c2ccccc2F)CC1	1	-4	1	2	2	3	.	.	.
Cc1ccc(C2C(C#N)=C(N)SC(N)=C2C#N)cc1	.	i	120	46	-8	.	.	.	.
C=CCn1c2ccccc2c2nnc(SCC(N)=O)nc21	0	-23	4	-3	1	45*	-4	-30	-1
Cc1ccc2nc(NC(=O)c3ccc(-c4nc5ccccc5s4)s3)sc2c1	-4	28	69*	52*	-1	152*	-3	-34	-14
COc1ccc(NCC(=O)Nc2ccc(Br)cc2F)c(OC)c1	2	0	-3	1	0	40*	3	-7	3
Cc1cc2nc(CS)[nH]c2cc1C	6	26	35	6	1	50*	53*	14	1
Cc1csc2ncc(C(=O)NCCC(c3ccccc3)c3ccccc3)c(=O)n12	1	24	1	8	-1	14	.	.	.
O=C(COC(=O)c1cccc(Br)c1)NCCNC(=O)COC(=O)c1cccc(Br)c1	0	-83	1	0	2	3	.	.	.
CC(N=C1NS(=O)(=O)c2ccccc21)C(=O)OCC(=O)N(C)C1CCS(=O)(=O)C1 (stereo not drawn)	.	-8	0	-4	0	-2	.	.	.
COc1cc(/C=N/NC(=O)c2cccc([N+](=O)[O-])c2)ccc1OCc1ccccc1	3	-5	4	2	3	0	.	.	.
SMILES	TPT1 inh	Neddyl block	HNF4A DNA FP	CSN inh	Rin1 Abl inh	Rpn11 inh	Rpn11 inh conf	MMP-2 counter	Thrombin FP
COc1ccc2nc(C)cc(SCC(=O)N/N=C/c3c(OC)ccc4ccccc34)c2c1	-1	.	17	44*	2	51*	10	-43	6
COc1ccc(-c2cc(C(F)(F)F)nc(-n3cncn3)n2)cc1	-6	.	17	-3	0	1	.	.	.
Cn1c(=O)c2c(nc(CN3CCN(C(=O)c4ccco4)CC3)n2Cc2ccc(Cl)cc2)n(C)c1=O	0	10	1	3	-2	-7	.	.	.
O=C(C1CCCCC1)N1C[C@H](O)[C@@H](n2cc(C3CC3)nn2)C[C@@H]1c1ccccc1	.	2	1	3	-6	-4	.	.	.
Cn1c2ccccc2c2cc(C(=O)OCC(=O)N3CC(=O)Nc4ccccc43)sc21	12	-132	28	1	0	65*	121*	-21	88*
N#Cc1cc2ccccc2nc1SCC(=O)Nc1ccc(S(=O)(=O)N2CCCC2)cc1	14	-351	11	4	-3	.	.	.	.
COc1ccc(CNCc2cn(-c3cccc(F)c3)nc2-c2ccc(C)o2)cc1	3	17	31	12	-3	43*	4	-9	-16
CN1CCCNc2nc3ccccc3nc21	9	.	4	10	-4	46*	-3	-49	-8
CCOC(=O)/C(C#N)=C(\O)c1ccc(NC(=O)c2ccc([N+](=O)[O-])cc2)cc1	-1	-34	0	-2	-1	-10	.	.	.
COC(=O)c1sc(N2C(=O)C(O)=C(C(=O)c3ccc(C)o3)C2c2ccc(F)cc2)nc1C (stereo not drawn)	26*	16	16	30	2	54*	16	14	-3
